pIC50, pKd: −log10 of the molar value. Square brackets hold non-standard residues; d marks the D form. Peptide text beside a SMILES is read from it. * marks the point of attachment. Benzoyl(4-tBu) = CC(C)(C)c1ccc(C(=O)*)cc1; Lys(Et2) = CCN(CC)CCCC[C@H](N)C(=O)O
Legend:
CBX5 = CBX5 (Homo sapiens, UniProt P45973); conditions: affinity of CBX5 for H3K9me3; cited from earlier work
MPP8 [1] = target: T1, MPP8 (Homo sapiens, UniProt Q99549); conditions: MPP8 binding the tracer peptide H3K9me3; cited from earlier work
T1 sequence (Q99549 55-116): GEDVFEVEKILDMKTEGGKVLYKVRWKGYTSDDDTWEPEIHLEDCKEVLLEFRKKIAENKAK

MPP8 [2] = target: T1, MPP8; assay: TR-FRET competition assay, MPP8 chromodomain with H3K9me3 tracer; format: binding
Outline: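 His-tagged protein plus biotinylated tracer peptide with Eu-streptavidin and anti-6X-His ULight antibody, in 20 mM Tris pH 7.5, 150 mM NaCl, 0.05% Tween 20, 2 mM DTT; 10 µL total. Test compound: 16-point threefold dilution in buffer, in triplicate. Mixed, centrifuged, equilibrated 1 h in the dark, then read. Percent inhibition relative to DMSO (0%) and 100 µM competitor (100%); four-parameter fit gives IC50.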

CBX2 = target: T2, CBX2 (Homo sapiens, UniProt Q14781); assay: TR-FRET competition assay, CBX2 chromodomain with UNC4195 tracer; format: binding
T2 sequence (Q14781 9-66): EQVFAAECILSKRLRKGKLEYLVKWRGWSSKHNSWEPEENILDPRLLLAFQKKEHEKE
Outline: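 His-tagged protein, biotinylated tracer and TR-FRET reagent (Eu-streptavidin, anti-6X-His ULight antibody) premixed in 20 mM Tris pH 7.5, 150 mM NaCl, 0.05% Tween 20, 2 mM DTT. Added to plates pre-stamped from 10 mM DMSO stocks (100X). Shaken 1 min, spun 1000 x g 2 min, 1 h dark. DMSO and competitor full-column controls per plate. Follow-up used 10-point threefold dilutions and a four-parameter fit for IC50.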

CBX7 = target: T3, CBX7 (Homo sapiens, UniProt O95931); assay: TR-FRET competition assay, CBX7 chromodomain with UNC4195 tracer; format: binding
T3 sequence (O95931 8-62): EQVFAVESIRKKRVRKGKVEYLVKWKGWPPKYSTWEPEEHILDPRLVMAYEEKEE

Sequence of CBX5 (P45973 18-75): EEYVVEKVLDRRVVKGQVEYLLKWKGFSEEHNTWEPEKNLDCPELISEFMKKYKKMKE

| Compound | pKd (CBX5) | affinity (MPP8 [1]) | pIC50 (MPP8 [2]) | pIC50 (CBX2) | inhibition (CBX2; single-dose 25 µM, pilot screen in duplicate, 100% = 100 µM UNC3866) [%] | pIC50 (CBX7) |
| --- | --- | --- | --- | --- | --- | --- |
| ARTKQTARK(Me3)STGGKAPRKQL-K(Biotin)-NH2 [H3K9me3] | ~4.52 | sub-micromolar | – | – | – | – |
| CCN(CC)CCCC[C@H](NC(=O)[C@H](CC(C)C)NC(=O)[C@H](C)NC(=O)[C@H](Cc1ccccc1)NC(=O)c1ccc(C(C)(C)C)cc1)C(=O)N[C@@H](CO)C(=O)OC [UNC3866] ({Benzoyl(4-tBu)}-FAL[Lys(Et2)]S-OMe) | – | – | 6.00 | 5.82 | 100 | 7.22 |
